Experimental findings from ChEMBL document CHEMBL2321859, “Cytotoxic betulin-derived hydroxypropargylamines trigger apoptosis” (Bioorg Med Chem, 2013) are described below.

Broadly, the IC50 is the concentration at which inhibition is half-maximal. In general, solubility refers to the concentration that dissolves in the medium under given conditions.

One data set relates to SW-1736. Description: Cytotoxicity against human SW1736 cells assessed as cell viability after 96 hrs by SRB assay. Type of data set: functional, cell-based. The note with it: Homo sapiens, SW-1736, 96 h.
A further data set deals with DLD-1. Description: Cytotoxicity against human DLD1 cells assessed as cell viability after 96 hrs by SRB assay. Type of data set: functional, cell-based. Particulars: Homo sapiens, DLD-1, 96 h. (In general: The SRB assay estimates cell density from bound dye.)
A further data set deals with A2780. Description: Cytotoxicity against human A2780 cells assessed as cell viability after 96 hrs by SRB assay. Format: functional, cell-based. Particulars: Homo sapiens, A2780, 96 h.
A short description of data set [1]: Cytotoxicity against human A253 cells assessed as cell viability after 96 hrs by SRB assay. Type of data set: functional, cell-based. The note with it: Homo sapiens, A253, 96 h.
Another data set concerns NIH3T3. Description: Cytotoxicity against mouse NIH/3T3 cells assessed as cell viability after 96 hrs by SRB assay. Format: cell-based. Particulars: NIH3T3, 96 h.
The subject of another data set is 8505C. In words: Cytotoxicity against human 8505C cells assessed as cell viability after 96 hrs by SRB assay. Particulars: Homo sapiens, 8505C, 96 h. Type of data set: functional, cell-based.
Data set [2] is described as follows: Cytotoxicity against human 518A2 cells assessed as cell viability after 96 hrs by SRB assay. Type of data set: functional, cell-based. Particulars: Homo sapiens, 518A2, 96 h.
In data set [3] the test system is A549. Description: Induction of apoptosis in human A549 cells assessed as early apoptotic cells at 5 uM after 6 hrs by annexin V/propidium iodide staining-based FACS flow cytometric analysis relative to control. Format: functional. The procedure, abridged:
(§1)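 A549 cells incubated 6 h with compound, then analysed by FACS annexin V/propidium iodide assay. Phosphatidylserine translocation to the outer membrane was taken as the early-apoptosis marker. Cells were scored as percentage dying by necrosis versus programmed cell death. Betulinic acid and maslinic acid were the reference standards.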

The test system of the next data set is MCF7. In words: Cytotoxicity against human MCF7 cells assessed as cell viability after 96 hrs by SRB assay. Format: functional, cell-based. Particulars: Homo sapiens, MCF7, 96 h.
Data set [4] in a line: Solubility of the compound in water/DMSO mixture. Type of data set: physicochemical. The note with it: water/DMSO mixture; read-out: solubility. The procedure, abridged:
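Solubility was measured in water/DMSO (95:5, v/v) by HPLC with UV/vis detection.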

Data set [5] has as its system A549. Description: Cytotoxicity against human A549 cells assessed as cell viability after 96 hrs by SRB assay. Format: functional, cell-based. Particulars: Homo sapiens, A549, 96 h.
Data set [6] is described as follows: Cytotoxicity against human Lipo cells assessed as cell viability after 96 hrs by SRB assay. Particulars: Homo sapiens, Lipo, 96 h. Type of data set: functional, cell-based.
Data set [7] deals with A549. In words: Induction of apoptosis in human A549 cells assessed as chromatin condensation by acridine orange/propidium iodide staining. Format: functional, cell-based.
For data set [8], the system named is A549. In words: Induction of apoptosis in human A549 cells assessed as cell shrinking by acridine orange/propidium iodide staining. Type of data set: functional, cell-based.
The subject of data set [9] is A549. Description: Induction of apoptosis in human A549 cells assessed as early apoptotic cells at 10 uM after 6 hrs by annexin V/propidium iodide staining-based FACS flow cytometric analysis relative to control. Type of data set: functional. The method, boiled down:
as §1
A general note: In flow cytometry, cells or beads pass a laser one at a time.

Data set [10] relates to A549. In words: Cell cycle arrest in human A549 cells assessed as accumulation at G2/M phase by acridine orange/propidium iodide staining. Format: functional, cell-based.
Data set [11] concerns A549. In words: Induction of apoptosis in human A549 cells assessed as DNA fragmentation by DNA laddering assay. Type of data set: functional, cell-based. The method, boiled down: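 DNA fragmentation was checked by DNA laddering in treated human cancer cells, as an indicator of apoptotic cell death.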
For data set [12], the system named is A549. Description: Induction of apoptosis in human A549 cells assessed as membrane blebbing by acridine orange/propidium iodide staining. Type of data set: functional, cell-based.

Structures are written as SMILES. Active and inactive are the calls of the source. No cut-off for these calls is given here.

With `C=C(C)[C@@H]1CC[C@]2([C@H](O)C#CCN3CCOCC3)CC[C@]3(C)[C@H](CC[C@@H]4[C@@]5(C)CC[C@H](OC(C)=O)C(C)(C)[C@@H]5CC[C@]43C)[C@@H]12.Cl`, the IC50 is 8.9 µM in the data set on SW-1736; 5 µM with DLD-1; 4.1 µM in the data set with A2780; 5.2 µM in [1]; 7.2 µM in the data set with NIH3T3; 7.2 µM with 8505C. The half-inhibitory concentration (IC50) stood at 7 µM in data set [2], 7.7 µM in the data set with MCF7, 7.6 µM with A549 [5] and 2.4 µM in data set [6]. For the same molecule, in the data set on A549 [3], the Activity is over 90%. In addition, in data set [4], the solubility was 192 µg/mL.
As for `C=C(C)[C@@H]1CC[C@]2([C@@H](O)CCCN(C(C)C)C(C)C)CC[C@]3(C)[C@H](CC[C@@H]4[C@@]5(C)CC[C@H](O)C(C)(C)[C@@H]5CC[C@]43C)[C@@H]12`, the IC50 with SW-1736 amounted to 1.7 µM; in the data set with DLD-1, 2.3 µM; in the data set with A2780, 1.6 µM; in data set [1], 1.8 µM; with NIH3T3 it was 1.7 µM; with 8505C it was 2.3 µM. Besides, the half-inhibitory concentration (IC50) in [2] turned out to be 2.1 µM; with MCF7 it was 0.7 µM; in the data set on A549 [5], 2.2 µM; in [6] it was 2.3 µM. Further, the result in the data set on A549 [7], with A549 [8], in the data set with A549 [10], in the data set with A549 [11] and in the data set with A549 [12] was Active. In addition, the Activity in the data set on A549 [9] is reported as over 90%.
Regarding `C=C(C)[C@@H]1CC[C@]2([C@@H](O)C#CCN(CCC)CCC)CC[C@]3(C)[C@H](CC[C@@H]4[C@@]5(C)CC[C@H](OC(C)=O)C(C)(C)[C@@H]5CC[C@]43C)[C@@H]12.CI`, the IC50 came to 3.2 µM in the data set on SW-1736; 4.8 µM in the data set with DLD-1; 2.3 µM with A2780; 3.5 µM in [1]; 6.8 µM with NIH3T3; 4.1 µM in the data set on 8505C. Moreover, the IC50 in data set [2] is 4.6 µM; with MCF7 it was 3.2 µM; with A549 [5], 4.5 µM; in data set [6], 4.3 µM. Also, the outcome with A549 [7], in the data set with A549 [8], with A549 [10], with A549 [11] and in the data set on A549 [12] was Active. Further, the Activity in the data set on A549 [9] was over 90%.
